pIC50: −log10 of the molar value.
Columns and labels:
[1] = test system: Leishmania major; test: Antileishmanial activity against Leishmania major IR-173 promastigotes assessed as inhibition of parasite growth incubated for 48 hrs by resazurin staining based analysis; format: functional, organism-based; settings: IR-173, 48 h
Method in brief: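 Logarithmic-phase promastigotes (1.25 × 10^6 cells per mL) grown in supplemented M199 with 10% FBS, pH 7.3–7.4, 26 °C. […] 48 h at 26 °C, then resazurin 24 h in the dark. Absorbance 570 minus 600 nm. IC50 by non-linear regression, mean ± SD of three biological replicates.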

[2] = test system: Leishmania donovani; test: Antileishmanial activity against Leishmania donovani MHOM/IN/95/9515 promastigotes assessed as inhibition of parasite growth incubated for 48 hrs by resazurin staining based analysis; format: functional, organism-based; settings: MHOM/IN/95/9515, 48 h
[3] = test system: Leishmania major; test: Antileishmanial activity against Leishmania major IR-173 amastigote assessed as inhibition of parasite growth incubated for 72 hrs by resazurin staining based analysis; settings: IR-173, 72 h
[4] = test system: Leishmania donovani; test: Antileishmanial activity against Leishmania donovani MHOM/IN/95/9515 amastigote assessed as inhibition of parasite growth incubated for 72 hrs by resazurin staining based analysis; settings: MHOM/IN/95/9515, 72 h
[5] = test system: THP-1; test: cells; format: functional, cell-based; settings: Homo sapiens, THP-1, 72 h
[6] = test system: Leishmania major; test: Selectivity index, ratio of IC50 for antileishmanial activity against Leishmania major IR-173 promastigotes assessed as inhibition of parasite growth to IC50 for antileishmanial activity against Leishmania major IR-173 amastigote assessed as inhibition of parasite growth; format: functional
[7] = test system: Trypanosoma cruzi; test: Antitrypanosomal activity against Trypanosoma cruzi epimastigotes assessed as parasite growth inhibition incubated for 48 hrs by resazurin staining based analysis; format: functional, organism-based
[8] = Selectivity index, ratio of IC50 for cytotoxicity against African green monkey Vero cells assessed as inhibition of cell growth to IC50 for antitrypanosomal activity against Trypanosoma cruzi epimastigotes assessed as parasite growth inhibition; format: toxicity, cell-based; settings: read-out: Ratio IC50
[9] = Selectivity index, ratio of IC50 for cytotoxicity against African green monkey Vero cells assessed as inhibition of cell growth to IC50 for antitrypanosomal activity against Trypanosoma cruzi trypomastigotes assessed as parasite growth inhibition; format: toxicity, cell-based; settings: read-out: Ratio IC50
[10] = Selectivity index, ratio of IC50 for cytotoxicity against human THP-1 cells assessed as inhibition of cell growth to IC50 for antitrypanosomal activity against Trypanosoma cruzi trypomastigotes assessed as parasite growth inhibition; format: functional
[11] = test system: Trypanosoma cruzi; test: Selectivity index, ratio of IC50 for antitrypanosomal activity against Trypanosoma cruzi epimastigote assessed as parasite growth inhibition to IC50 for antitrypanosomal activity against Trypanosoma cruzi trypomastigotes assessed as parasite growth inhibition; format: functional
[12] = in vitro; settings: monkey, Vero cells
[13] = in vitro; settings: monkey, Vero cells; remark: listed apart in the source
[14] = in vitro; settings: monkey, Vero cells; remark: listed apart in the source
[15] = test system: Trypanosoma cruzi; test: Antitrypanosomal activity against bloodstream Trypanosoma cruzi trypomastigotes infected in African green monkey Vero cells assessed as parasite growth inhibition incubated for 48 hrs by resazurin assay
[16] = Selectivity index, ratio of IC50 for cytotoxicity against human THP-1 cells assessed as inhibition of cell growth to IC50 for antileishmanial activity against Leishmania donovani MHOM/IN/95/9515 amastigote assessed as inhibition of parasite growth; format: functional
[17] = test system: Leishmania donovani; test: Selectivity index, ratio of IC50 for antileishmanial activity against Leishmania donovani MHOM/IN/95/9515 promastigotes assessed as inhibition of parasite growth to IC50 for antileishmanial activity against Leishmania donovani MHOM/IN/95/9515 amastigote assessed as inhibition of parasite growth; format: functional
[18] = in vitro; settings: monkey, Vero cells; remark: listed apart in the source

O=C1OCCN1/N=C/c1ccc([N+](=O)[O-])o1 [FURAZOLIDONE]
pIC50 [1]: 6.47
pIC50 [2]: 6.55
pIC50 [3]: 5.25
pIC50 [4]: 5.57

O=[N+]([O-])c1ccc(/C=N/N=C/c2ccc(F)cc2)o1
pIC50 [5]: 4.20
pIC50 [1]: 6.14
Ratio IC50 [6]: 0.2
pIC50 [2]: 5.93
pIC50 [7]: 5.45
selectivity ratio [8]: 13
selectivity ratio [9]: 24
Ratio IC50 [10]: 51
Ratio IC50 [11]: 1.83
selectivity ratio [12]: 65
selectivity ratio [13]: 13
selectivity ratio [14]: 40
pIC50 [3]: 5.43
pIC50 [4]: < 5.00
pIC50 [15]: 5.71

O=[N+]([O-])c1ccc(/C=N/N=C/c2ccccc2)s1
pIC50 [5]: < 4.00
pIC50 [1]: 5.84
pIC50 [2]: 6.03
Ratio IC50 [16]: 14
Ratio IC50 [17]: 0.13
pIC50 [7]: 5.04
selectivity ratio [8]: 5
selectivity ratio [9]: 17
Ratio IC50 [10]: 40
Ratio IC50 [11]: 3.68
selectivity ratio [12]: 29
selectivity ratio [14]: 45
selectivity ratio [18]: 6
pIC50 [3]: < 5.00
pIC50 [4]: 5.14
pIC50 [15]: 5.60

O=[N+]([O-])c1ccc(/C=N/N=C/c2ccc(O)cc2)o1
pIC50 [5]: 4.34
pIC50 [1]: 6.19
pIC50 [2]: 5.99
Ratio IC50 [16]: 17
Ratio IC50 [17]: 0.38
pIC50 [7]: 5.14
selectivity ratio [8]: 3
selectivity ratio [9]: 11
Ratio IC50 [10]: 27
Ratio IC50 [11]: 4.2
selectivity ratio [12]: 29
selectivity ratio [14]: 18
selectivity ratio [18]: 7
pIC50 [3]: < 5.00
pIC50 [4]: 5.57
pIC50 [15]: 5.76

O=[N+]([O-])c1ccc(/C=N/N=C/c2ccc(F)cc2)s1
pIC50 [5]: < 4.00
pIC50 [1]: 5.42
pIC50 [2]: 5.70
pIC50 [7]: < 5.00
selectivity ratio [9]: 15
Ratio IC50 [10]: 15
selectivity ratio [12]: 26
selectivity ratio [14]: 50
pIC50 [3]: < 5.00
pIC50 [4]: < 5.00
pIC50 [15]: 5.18

O=[N+]([O-])c1ccc(/C=N/N=C/c2ccco2)cc1
pIC50 [1]: < 5.00
pIC50 [2]: < 5.00
pIC50 [7]: < 5.00
pIC50 [3]: < 5.00
pIC50 [4]: < 5.00
pIC50 [15]: < 5.00

O=[N+]([O-])c1ccc(/C=N/N=C/c2ccc(OCc3ccccc3)cc2)s1
pIC50 [5]: < 4.00
pIC50 [1]: 5.36
selectivity ratio [12]: 23
pIC50 [3]: < 5.00

O=Cc1ccc([N+](=O)[O-])s1
pIC50 [5]: 4.57
pIC50 [1]: 5.43
pIC50 [2]: 5.29
pIC50 [7]: < 5.00
selectivity ratio [9]: 8
Ratio IC50 [10]: 16
selectivity ratio [12]: 3
selectivity ratio [14]: 2
pIC50 [3]: < 5.00
pIC50 [4]: < 5.00
pIC50 [15]: 5.79

O=[N+]([O-])c1ccc(/C=N/N=C/c2ccc(O)cc2)s1
pIC50 [5]: 4.64
pIC50 [1]: 5.65
pIC50 [2]: 5.78
Ratio IC50 [16]: 67
Ratio IC50 [17]: 4.88
pIC50 [7]: < 5.00
selectivity ratio [9]: 11
Ratio IC50 [10]: 8
selectivity ratio [12]: 15
selectivity ratio [14]: 20
selectivity ratio [18]: 97
pIC50 [3]: < 5.00
pIC50 [4]: 6.47
pIC50 [15]: 5.52

O=[N+]([O-])c1ccc(/C=N/N=C/c2ccccc2)o1
pIC50 [5]: < 4.00
pIC50 [1]: 5.92
pIC50 [2]: 5.84
pIC50 [7]: 5.12
selectivity ratio [8]: 2
selectivity ratio [9]: 7
Ratio IC50 [10]: 42
Ratio IC50 [11]: 3.32
selectivity ratio [12]: 14
selectivity ratio [14]: 11
pIC50 [3]: < 5.00
pIC50 [4]: < 5.00
pIC50 [15]: 5.64

NC(=O)N/N=C/c1ccc([N+](=O)[O-])o1 [NITROFURAZONE]
pIC50 [5]: < 4.00
pIC50 [1]: 5.73
pIC50 [2]: 5.73
Ratio IC50 [17]: 1.09
pIC50 [7]: 5.11
selectivity ratio [8]: 13
selectivity ratio [9]: 45
Ratio IC50 [10]: 45
Ratio IC50 [11]: 3.5
selectivity ratio [12]: 54
selectivity ratio [14]: 54
selectivity ratio [18]: 59
pIC50 [3]: < 5.00
pIC50 [4]: 5.77
pIC50 [15]: 5.65

O=C(Cn1ccnc1[N+](=O)[O-])NCc1ccccc1 [BENZNIDAZOLE]
pIC50 [5]: < 4.00
selectivity ratio [9]: 21
Ratio IC50 [10]: 21
pIC50 [15]: 5.32

COc1ccc(/C=N/N=C/c2ccc([N+](=O)[O-])o2)cc1
pIC50 [5]: < 4.00
pIC50 [1]: 6.05
pIC50 [2]: 5.94
Ratio IC50 [16]: 44
Ratio IC50 [17]: 0.51
pIC50 [7]: 5.31
selectivity ratio [8]: 10
selectivity ratio [9]: 8
Ratio IC50 [10]: 16
Ratio IC50 [11]: 0.8
selectivity ratio [12]: 57
selectivity ratio [14]: 44
selectivity ratio [18]: 22
pIC50 [3]: < 5.00
pIC50 [4]: 5.64
pIC50 [15]: 5.21

O=[N+]([O-])c1ccc(/C=N/N=C/c2ccc(OCc3ccccc3)cc2)o1
pIC50 [5]: < 4.00
pIC50 [1]: 6.35
pIC50 [2]: 5.79
Ratio IC50 [16]: 400
Ratio IC50 [17]: 6.44
pIC50 [7]: 4.02
selectivity ratio [8]: 1
selectivity ratio [12]: 222
selectivity ratio [14]: 62
selectivity ratio [18]: 400
pIC50 [3]: < 5.00
pIC50 [4]: 6.60
pIC50 [15]: < 5.00

C(=N\N=C\c1ccco1)/c1ccc(OCc2ccccc2)cc1
pIC50 [1]: < 5.00
pIC50 [2]: < 5.00
pIC50 [7]: < 5.00
pIC50 [3]: < 5.00
pIC50 [4]: < 5.00
pIC50 [15]: < 5.00

Cc1ccc(/C=N/N=C/c2ccc([N+](=O)[O-])o2)cc1
pIC50 [5]: < 4.00
pIC50 [1]: 6.38
pIC50 [2]: 6.12
pIC50 [7]: 5.43
selectivity ratio [8]: 27
selectivity ratio [9]: 25
Ratio IC50 [10]: 25
Ratio IC50 [11]: 0.91
selectivity ratio [12]: 238
selectivity ratio [14]: 132
pIC50 [3]: < 5.00
pIC50 [4]: < 5.00
pIC50 [15]: 5.39

From ChEMBL document CHEMBL5329184, “Design, synthesis, electrochemistry and anti-trypanosomatid hit/lead identification of nitrofuranylazines” (RSC Med Chem, 2023)
